High-throughput results (PubChem BioAssay)
SENP7 inh = inhibitors of human SENP7 protease; Q9BQF6; recombinant SENP7, Z-RLRGG-aminoluciferin luminescence, 40 min; inhibition, % at 5 µM; hit rate 1.5% among 330,000;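 active = inhibition above about 50% at the single test dose, limit read from the data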
Target sequence (Q9BQF6 706-1050 limits assumed): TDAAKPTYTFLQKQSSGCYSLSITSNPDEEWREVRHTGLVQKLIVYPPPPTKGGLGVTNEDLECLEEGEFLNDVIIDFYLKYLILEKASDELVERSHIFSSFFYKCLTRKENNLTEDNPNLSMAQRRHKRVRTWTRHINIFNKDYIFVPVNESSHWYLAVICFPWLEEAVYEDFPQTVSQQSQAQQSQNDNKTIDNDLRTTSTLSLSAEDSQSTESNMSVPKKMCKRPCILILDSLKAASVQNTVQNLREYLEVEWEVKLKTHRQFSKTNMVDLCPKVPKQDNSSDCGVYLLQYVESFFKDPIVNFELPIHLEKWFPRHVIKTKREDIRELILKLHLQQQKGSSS
Platelet DG rel = modulates dense granule release in human platelets; human platelet-rich plasma, SFLLRN dense granule ATP release, luminescence; inhibition, %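 (compounds screened at 7.5 µM in platelet-rich plasma)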; hit rate 0.22% among 300,000; AID 1663;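 active = mean replicate score, as percent of positive control, at or above 50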
SENP6 block = inhibitors of human SENP6 protease | Recombinant SENP6 catalytic domain, aminoluciferin luminescence | Q9GZR1 | inhibition, % at 10 µM | hit rate 1.8% among 330,000;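 active = inhibition above about 50% at the single tested dose, limit read from the data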
SENP8 block-1 = inhibitors of human SENP8 protease | purified SENP8, Z-RLRGG-aminoluciferin cleavage, luminescence | inhibition, % at 10 µM | hit rate 1.2% among 330,000 | AID 2540; in the data active = inhibition above about 50%
SENP1 FRET inh = inhibitors of human SENP1 SUMO protease catalytic domain; Q9P0U3; recombinant SENP1 catalytic domain, CyPet-SUMO1-YPet FRET cleavage; inhibition, % at 10 µM; hit rate 0.21% among 360,000; AID 624204;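 active = inhibition at least 30% at 10 µM, raw YFP signal under a set limit, fluorescence ratio 0.5 to 1.5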
Target sequence (Q9P0U3 419-644 limits assumed): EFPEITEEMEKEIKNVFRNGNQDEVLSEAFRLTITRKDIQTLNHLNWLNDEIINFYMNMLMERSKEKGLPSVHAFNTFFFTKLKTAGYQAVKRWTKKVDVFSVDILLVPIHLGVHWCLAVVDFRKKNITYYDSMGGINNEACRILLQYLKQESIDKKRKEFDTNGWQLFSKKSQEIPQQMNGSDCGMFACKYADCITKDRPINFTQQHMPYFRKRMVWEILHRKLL
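system = hSENP1 catalytic domain, recombinant | reagent = SFCypet-SUMO1-SFYpet substrate at 25 nM | doses = one dose per compound, 10 µM, 0.5% DMSO | incubation = enzyme reaction for 50 min at room temperature, dark | measured by = FRET, CFP and YFP emission | controls = no-enzyme low, enzyme-DMSO high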
SENP8 block-2 = SENP8 (human) protease inhibition; hit rate 0.64% among 360,000; Q96LD8; recombinant SENP8, Nedd8 substrate fluorescence; inhibition, % at 20 µM; in the data active = inhibition mostly above about 40%, no sharp cut-off; inactive = mostly below about 27%
Numbers stand for hits; - = inactive; ? = inconclusive; . = no result given. A selection: hits, their analogues and other compounds. The true share with any hit is near 2.6%.

SMILES | SENP7 inh | Platelet DG rel | SENP6 block | SENP8 block-1 | SENP1 FRET inh | SENP8 block-2
O=c1cc(-c2ccc(O)c(O)c2)oc2cc(O[C@@H]3O[C@H](CO)[C@@H](O)[C@H](O)[C@H]3O)cc(O)c12 | - | . | - | - | 34 | -
COc1ccccc1CC(=O)NNC(=O)CN(C)S(=O)(=O)c1ccc(Cl)cc1 | - | ? | - | - | - | -
CCOc1ccc(N/C=C/C(=O)c2ccc(OC)cc2)c([N+](=O)[O-])c1 | - | - | - | - | 37 | -
COc1ccc(C2=NN(C(=O)CSC3=NN4CCCC(=O)N=C4S3)C(c3cccc(OC)c3OC)C2)cc1 (stereo not drawn) | - | 74.0 | - | - | - | -
OC[C@@H]1CC[C@@H](Cc2ccc(-c3ccccc3)cc2)O1 | 63 | . | . | . | - | -
C/C(=N\NC(=O)c1cc(-c2cccnc2)nc2ccccc12)c1ccc(O)cc1O | - | - | - | - | 48.9 | -
CCCCCn1nnnc1-c1nc2cc(C)c(C)cc2[nH]c1=O | . | . | . | . | - | -
CC(=O)Nc1ccc(C(=O)N(C)c2ccccc2)cc1 | - | 77 | - | - | - | -
CN(C)c1ccc(NC(=O)Nc2ccc3snnc3c2)cc1 | 62 | - | 70 | - | - | -
Cc1cc(=O)n2[nH]c(N)c(N=Nc3ccccc3F)c2n1 | 86 | - | 94 | 85 | - | -
CCCCCCCCN1C(=O)[C@H](CC(=O)NCC23CC4CC(CC(C4)C2)C3)C[C@@]2(C(=O)OCC)CCCC=C12 | . | . | . | . | - | -
Cc1ccc(C2=NNC(C(O)C(O)C(O)C(C)O)S2)cc1 (stereo not drawn) | - | - | - | - | - | -
N#CC1=C(N)C(C#N)(C#N)[C@H](c2ccoc2)[C@H]2CN(Cc3ccccc3)CC=C12 | 77.1 | - | 91.4 | 84.0 | - | -
Oc1c(C=Nc2ccc(Cl)cn2)sc2ccccc12 | 56.9 | - | 66.3 | - | - | -
CC(C)NC(=O)c1cc(C(=O)c2cc(Cl)ccc2O)coc1=N | - | - | - | - | - | -
CCc1ccc2[nH]c(O)c(N=NC3=NC(=O)CS3)c2c1 | - | - | - | - | - | 27
O=C(NC(=O)c1ccccc1O)c1ccc2c(c1)CCO2 | - | - | 65 | 51 | - | -
CC1=C(CO)C(=O)OC([C@@H](C)C2CC[C@H]3C4C[C@H]5O[C@]56[C@@H](O)C=CC(=O)[C@]6(C)C4CC[C@]23C)C1 (stereo partly drawn) | . | - | . | . | - | -
O=C(CSc1nnc(SCc2ccccc2Cl)s1)N/N=C/c1ccc(C(=O)O)cc1 | - | - | 93 | 83 | - | -
O=C(CCN1C(=O)S/C(=C/c2ccc(F)cc2)C1=O)Nc1ccc(O)c(C(=O)O)c1 | - | - | - | - | - | -
CCc1ccc(S(=O)(=O)/N=C2\C=C(Nc3cccc(C(=O)O)c3)C(=O)c3ccccc32)cc1 | - | - | 92.4 | 95.0 | - | 69.6
Cc1cccc2cc3c(N)c(C(=O)N4CCOCC4)sc3nc12 | - | - | - | - | 41.6 | -
Cn1cccc1/C=C1\SC(=Nc2cccc(O)c2)NC1=O | 52 | - | 78 | 54 | - | -
Cn1c(=NC(=O)c2ccc(S(=O)(=O)N3CCCc4ccccc43)cc2)sc2cc(S(C)(=O)=O)ccc21 | - | - | - | - | - | -
CCCc1[nH]n(-c2ccc([N+](=O)[O-])cc2)c(=O)c1C=NCCCn1ccnc1 | - | - | - | - | - | -
SMILES | SENP7 inh | Platelet DG rel | SENP6 block | SENP8 block-1 | SENP1 FRET inh | SENP8 block-2
CN1CCN(C(=O)c2cc3c(c(-c4cccc(C#CC(C)(C)O)c4)n2)[C@@H](CCO)N(S(=O)C(C)(C)C)C3)CC1 (stereo partly drawn) | . | . | . | . | - | -
CCOC(=O)c1c(C)[nH]c(N=Nc2ccccc2)c1C | - | - | - | - | - | 44.2
Nc1cccc(C2=Nc3cccc4cccc(c34)N2)c1 | . | - | . | . | - | 46
CNc1nc2c3ccccc3n(C(C)=O)c2s1 | - | 50.0 | - | - | - | -
Cc1ccc(-n2nc3cc(C)c(N)cc3n2)cc1 | - | - | - | - | - | -
CCOC(=O)C1CCN(c2ccc(Cl)nn2)CC1 | - | - | - | - | - | -
Oc1ccc(N=Nc2nc(-c3ccccc3)c(-c3ccccc3)[nH]2)cc1 | - | - | - | - | 39 | -
O=C(Nc1ccc(Cl)cc1)c1ccc2snnc2c1 | - | - | - | - | - | -
O=C1CC(c2ccc(O)c(O)c2)Oc2c1ccc(O)c2O (stereo not drawn) | - | . | - | - | - | 51
CN1CCS/C1=C/C=C1\SC(=S)N(CC(=O)O)C1=O | - | - | - | - | 66 | -
O=C(Nc1nnc(-c2ccccn2)o1)c1ccc(Br)cc1 | 63.1 | - | 77.0 | 56.8 | - | -
CCOC(=O)Cc1csc(NC(=O)c2c(C)noc2C)n1 | - | - | - | - | - | -
O=C(O)C(C(O)c1ccccc1)[n+]1ccccc1 (stereo not drawn) | - | - | - | - | - | -
CN(C)c1ccc2nc3c(=O)[nH]c(=O)nc-3n(CC(O)C(O)C(O)CO)c2c1 (stereo not drawn) | - | - | - | - | 60 | -
COC(=O)c1sccc1NC(=O)Nc1ccccc1F | 98 | - | 70 | 88 | - | -
CC(C)(C)C(=O)[C@@H]1[C@@H]2C(=O)N(c3ccc4c(c3)OCCO4)C(=O)[C@@H]2C2c3ccccc3C=CN21 (stereo partly drawn) | - | - | - | - | - | 60
Nc1nc(Cl)nc2c1ncn2[C@@H]1O[C@H](CO)[C@@H](O)[C@H]1O | - | 88.8 | - | - | - | -
COC(=O)c1ccc(CSc2nnc(N)s2)cc1 | - | 74.9 | - | - | - | -
COc1cc(NC(=O)CCc2nnc3ccc(NCc4ccco4)nn23)cc(OC)c1 | - | - | - | - | - | -
O=C(NCCCN1CCOCC1)c1ccc(NC(=O)C2COc3ccccc3O2)cc1 (stereo not drawn) | - | - | - | - | - | -
Cc1cc(-c2nnc(CCC(=O)NC(C)c3cccc4ccccc34)o2)no1 (stereo not drawn) | - | 50 | - | - | - | -
Cc1noc(/C=C/Nc2ccc(F)cc2F)c1[N+](=O)[O-] | 97.2 | - | 87.0 | 83.8 | - | -
CC(=O)C(C(C)=O)C1(O)C(=O)c2ccccc2C1=O | - | - | - | - | - | 61
O=C(Nc1cc(C(F)(F)F)ccc1Cl)c1cccnc1 | - | - | - | - | - | -
COc1ccc(C/C(C)=N/NS(=O)(=O)c2ccc(Br)cc2)cc1 | - | - | - | - | - | -
SMILES | SENP7 inh | Platelet DG rel | SENP6 block | SENP8 block-1 | SENP1 FRET inh | SENP8 block-2
CCCCCn1c2c(c(=N)c3ccccc31)CCC2 | - | 70 | - | - | - | -
Cc1cccc(NC(=O)CCN2C(=O)c3cccc([N+](=O)[O-])c3C2=O)c1 | - | . | - | - | - | -
Cc1ccccc1C(=O)N1CCC[C@H]1C(=O)N1CCC[C@H]1C(=O)NCc1ccccn1 | . | . | . | . | - | -
CC(=O)Nc1cccc(-c2ccnc3c2CC(C)(C(=O)Nc2ccc(Cl)cc2)O3)c1 (stereo not drawn) | . | . | . | . | - | -
CC1Cc2ccccc2N1C(=O)c1ccc(Br)o1 (stereo not drawn) | . | - | . | . | - | -
O=C1c2ccccc2-c2onc3ccc(N4CCCC4)c1c23 | . | - | . | . | - | 81
O=S(=O)(c1ccccc1S(=O)(=O)N1CCCCC1)N1CCCCC1 | - | - | - | - | - | -
CCn1cc(C(=O)O)c(=O)c2cnc(N3CCN(C(=S)NC(=O)c4ccc(Br)cc4)CC3)nc21 | - | - | - | - | . | .
C[C@@H]1CC2=C(C(=O)OC(C)(C)O2)[C@H](c2ccc(F)cc2)O1 | . | . | . | . | - | -
COc1ccc(CC(NC(C)=O)C(=O)NC2CCN(C(=O)Nc3ccccc3C)CC2)cc1OC (stereo not drawn) | - | - | - | - | - | -
